Drawing on ChEMBL document CHEMBL1140729, “Synthesis and evaluation of 2'-hydroxyethyl trans-apovincaminate derivatives as antioxidant and cognitive enhancer agents” (J Med Chem, 2008), this text covers IC50, Activity and inhibition in vivo for 21 compounds.

pIC50: −log10 of the molar value. The source made the active and inactive calls. The rule behind the calls is not given here.

For assay [1], the species on record is Rattus norvegicus. In words: Inhibition of […] lipid peroxidation in rat brain microsome. The class given is functional. In a few lines: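 Rat brain microsomes (78000 g pellet) in KCl at 0.2 mg protein per ml. Medium: 50 mM Tris-HCl pH 6.8, 0.2 mM FeCl3, 1 mM KH2PO4, 0.5 mM ADP, preincubated 20 min at 37 °C ± compound. LPO started with 0.4 mM NADPH, run 20 min, stopped with TCA/HCl. TBA boiled 10 min, OD read at 535 nm. IC50 obtained by sigmoid fit of 7–9 concentrations, triplicates.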

Another assay concerns Brain. In words: Inhibition of Fe2+-induced lipid peroxidation in rat brain homogenate. The format is functional, tissue-based. In a few lines: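 Whole rat brain homogenized in 9 vol ice-cold Krebs-Ringer/15 mM HEPES pH 7.4 with glucose, used fresh at 10 mg protein/ml. Preincubated with compound 20 min at 37 °C. LPO started with ferrous ammonium sulfate (200 µM Fe²⁺), run 20 min, stopped with TCA/HCl. TBA added to supernatant, boiled 20 min, OD read at 535 nm. IC50 obtained by sigmoid fit of 6–9 concentrations, triplicates.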

In assay [2] the test system is Rattus norvegicus. Nature of the assay: Protective effect against diazepam-induced learning-deficit in Wistar rat at 5 mg/kg, po by water labyrinth test. The format is functional. The procedure, abridged: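 Male Wistar rats, 200–220 g, 10 per group. Diazepam 5 mg/kg i.p. in 5% Tween 80, given 30 min before the first swim. Compound given orally at 5 mg/kg 1 h before the first daily trial. Four-day water-labyrinth task with three choice points in water at 24 °C: one pretraining day, then three trials per day. Directional turning errors counted, 12 if the platform was not found in 5 min. Percent restoration calculated; ANOVA with Duncan test.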

The subject of assay [3] is Mus musculus. Nature of the assay: Inhibition of diazepam-induced amnesia in NMRI mouse at 0.1 mg/kg, po by one-trial passive avoidance test. The class given is functional. In a few lines:
(§1)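 Male NMRI mice, 25–28 g, 10 per group. Anterograde amnesia induced by diazepam 3 mg/kg i.p. 30 min before the acquisition trial. Test compound given orally (0.1 or 10 mg/kg) 1 h before acquisition. Readout is latency to enter the dark chamber. Percent restoration P% = (T_treated+DIA − T_placebo+DIA)/(T_placebo − T_placebo+DIA) × 100.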

Assay [4] has as its system Mus musculus. Nature of the assay: Inhibition of diazepam-induced amnesia in NMRI mouse at 10 mg/kg, po by one-trial passive avoidance test. The format is functional. In a few lines:
as §1

The subject of assay [5] is Mus musculus. Nature of the assay: Effect on memory improvement in NMRI mouse at 10 mg/kg by passive avoidance test. The format is functional, organism-based. Set-up: dose 10 mg/kg. In a few lines:
as §1

By pIC50 is commonly meant the negative decadic logarithm of the IC50, by convention in mol/L. Lower therefore signals a large IC50. With `CCOC(=O)C1=C[C@]2(CC)CCCN3CCc4c(n1c1ccccc41)[C@H]32`, the figures for the pIC50 in the assay filed under Rattus norvegicus [1] and in the assay on Brain were 5.46 and 4.84, respectively.
Consider `CC[C@@]12C=C(C(=O)[O-])n3c4c(c5ccccc53)CCN(CCC1)[C@@H]42.[Na+]`, for which the pIC50 in the assay listed under Rattus norvegicus [1] is under 3.52; in the assay on Brain, 3.62. In the assay with Rattus norvegicus [2], this compound had an Activity of 71.3%.
A word on the inhibition in vivo: it is the change of the read-out against control, counted positive when it falls. The low end stands for a weak effect, the high end for a strong effect. On to `CC[C@@]12C=C(C(=O)OCCOC(=O)c3ccc(Cl)cc3)n3c4c(c5ccccc53)CCN(CCC1)[C@@H]42`, for which the pIC50 in the assay filed under Rattus norvegicus [1] is 5.57; in the assay with Brain, 4.84. In the assay with Mus musculus [3], the inhibition in vivo at 0.1 mg/kg amounted to 3%. The compound also gave an inhibition in vivo at 10 mg/kg with Mus musculus [4] of 15%.
`CC[C@@]12C=C(C(=O)O)n3c4c(c5ccccc53)CCN(CCC1)[C@H]42` displayed an Activity in the assay on Rattus norvegicus [2] of 66.7%.
For `CCC(=O)OCCOC(=O)C1=C[C@]2(CC)CCCN3CCc4c(n1c1ccccc41)[C@H]32`, the pIC50 in the assay listed under Rattus norvegicus [1] is 5.30; with Brain it was 4.68. The compound also yielded an inhibition in vivo at 0.1 mg/kg with Mus musculus [3] of 16%. In the assay on Mus musculus [4], this compound gave an inhibition in vivo at 10 mg/kg of 4%.
On to `CC[C@@]12C=C(C(=O)OCCO)n3c4c(c5ccccc53)CCN(CCC1)[C@@H]42`, for which the results for the negative-log IC50 (pIC50) in the assay listed under Rattus norvegicus [1] and with Brain were 5.15 and 4.86, respectively. Besides, the inhibition in vivo at 0.1 mg/kg with Mus musculus [3] was found to be 74%. The compound also displayed an inhibition in vivo at 10 mg/kg in the assay on Mus musculus [4] of 65%. Further, in the assay with Mus musculus [5], the result was Active. Moreover, in the assay on Rattus norvegicus [2], the Activity is 81.1%.
For `CC[C@]12C=C(C(=O)OCCOC(C)=O)n3c4c(c5ccccc53)CCN(CCC1)[C@H]42`, the pIC50 is 5.42 in the assay listed under Rattus norvegicus [1] and 4.82 in the assay on Brain. Besides, 0.1 mg/kg produced 72% inhibition in vivo in the assay with Mus musculus [3]. In addition, the inhibition in vivo at 10 mg/kg with Mus musculus [4] turned out to be 44%. The outcome in the assay with Mus musculus [5] was Active.
The like results for `CC[C@@]12C=C(C(=O)OCCOC(C)=O)n3c4c(c5ccccc53)CCN(CCC1)[C@@H]42` were, in that order, 5.44, 5.01, 79%, 100% and “Active”.
With `CC[C@@]12C=C(C(=O)OCCO)n3c4c(c5ccccc53)CCN(CCC1)[C@H]42`, the negative-log IC50 (pIC50) in the assay filed under Rattus norvegicus [1] is under 4.52. For the same compound, the Activity in the assay with Rattus norvegicus [2] is recorded as 80.3%.
As for `O=c1c(O)c(-c2ccc(O)c(O)c2)oc2cc(O)cc(O)c12` [QUERCETIN], the pIC50 in the assay filed under Rattus norvegicus [1] is 5.07; with Brain it was 4.97.
Turning to `CCOC(=O)C1=C[C@]2(CC)CCCN3CCc4c(n1c1ccccc41)[C@@H]32` [VINPOCETINE], the pIC50 in the assay filed under Rattus norvegicus [1] was 3.86; in the assay with Brain it was 3.68. In the assay on Mus musculus [3], this compound gave an inhibition in vivo at 0.1 mg/kg of 0%. In the assay on Mus musculus [4], this compound displayed an inhibition in vivo at 10 mg/kg of 100%. The compound also gave an Activity with Rattus norvegicus [2] of 56.6%.
For `Cc1cc(C(C)(C)C)c(O)c(C(C)(C)C)c1` [BUTYLATED HYDROXYTOLUENE], the results for the pIC50 in the assay filed under Rattus norvegicus [1] and with Brain were 5.49 and 5.21, respectively.
As for `CCC(=O)OCCOC(=O)C1=C[C@@]2(CC)CCCN3CCc4c(n1c1ccccc41)[C@@H]32`, the pIC50 in the assay filed under Rattus norvegicus [1] was 5.36; with Brain, 4.80. Further, at 0.1 mg/kg the inhibition in vivo in the assay with Mus musculus [3] was 64%. In the assay on Mus musculus [4], this compound returned an inhibition in vivo at 10 mg/kg of 24%.
As to `CC[C@]12C=C(C(=O)OCCO)n3c4c(c5ccccc53)CCN(CCC1)[C@H]42`, the pIC50 in the assay filed under Rattus norvegicus [1] is 5.04; with Brain, 4.87. In addition, at 0.1 mg/kg the inhibition in vivo in the assay on Mus musculus [3] was 50%. The compound further yielded an inhibition in vivo at 10 mg/kg in the assay on Mus musculus [4] of 56%. Besides, the result in the assay with Mus musculus [5] was Active.
As to `Cc1c(C)c2c(c(C)c1O)CCC(C)(CCCC(C)CCCC(C)CCCC(C)C)O2` (racemic) [alpha-TOCHOPHEROL], the negative logarithm of the IC50 (pIC50) in the assay filed under Rattus norvegicus [1] was 3.56; in the assay on Brain, 4.45.
In the same order, the values of `COC1=C(OC)C(=O)C(CCCCCCCCCCO)=C(C)C1=O` [IDEBENONE] are 5.89 and 4.50.
Take `CC[C@@]12C=C(C(=O)OCCOC(=O)c3ccccc3)n3c4c(c5ccccc53)CCN(CCC1)[C@@H]42`: the pIC50 in the assay listed under Rattus norvegicus [1] was 5.42; in the assay with Brain it was 4.74. The compound also had an inhibition in vivo at 0.1 mg/kg in the assay on Mus musculus [3] of 0%. In addition, in the assay with Mus musculus [4], the inhibition in vivo at 10 mg/kg worked out at 0%.
Take `CC[C@]12C=C(C(=O)OCCOC(=O)c3ccc(Cl)cc3)n3c4c(c5ccccc53)CCN(CCC1)[C@H]42`: the figures for the pIC50 in the assay filed under Rattus norvegicus [1] and in the assay with Brain were 5.57 and 4.80, respectively.
As to `CCOC(=O)C1=C[C@@]2(CC)CCCN3CCc4c(n1c1ccccc41)[C@@H]32`, the negative-log IC50 (pIC50) was 5.52 in the assay filed under Rattus norvegicus [1] and 4.87 in the assay on Brain.
The like results for `CC[C@]12C=C(C(=O)O)n3c4c(c5ccccc53)CCN(CCC1)[C@H]42` were, in that order, under 3.52 and 3.59.
As for `CC[C@]12C=C(C(=O)OCCOC(=O)c3ccccc3)n3c4c(c5ccccc53)CCN(CCC1)[C@H]42`, the pIC50 in the assay filed under Rattus norvegicus [1] was 5.47; with Brain, 4.83. In the assay on Mus musculus [3], this compound gave an inhibition in vivo at 0.1 mg/kg of 23%. Moreover, in the assay with Mus musculus [4], the inhibition in vivo at 10 mg/kg turned out to be 16%.
